# Bioassay records deposited in PubChem by Johns Hopkins Ion Channel Center.
# This is a sample that favours compounds with a hit; in the whole collection about 3.5% have one here.
# RGS4 inh = RGS4 inhibitors, primary screen, cell-based, HEK293 M3R inducible RGS4, calcium flux. AID 463165, 2010. Regulator of G-protein signaling 4 (Homo sapiens), P49798. 310,000 tested, 0.45% active. B-score at 10 µM. Fluo-4 calcium flux; stronger effect = higher value; triggered by carbachol at its EC20;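 active means B-score, a plate-corrected calcium signal, over three deviations above library mean, with baseline fluorescence within five deviations of library mean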;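 further: RGS4 expression induced by doxycycline in cells with stable M3 receptor; B-score is computed from the integrated fluorescence ratio over baseline after carbachol; higher B-score means a larger calcium signal and so more RGS4 inhibition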
# Target sequence (P49798 whole entry, looked up): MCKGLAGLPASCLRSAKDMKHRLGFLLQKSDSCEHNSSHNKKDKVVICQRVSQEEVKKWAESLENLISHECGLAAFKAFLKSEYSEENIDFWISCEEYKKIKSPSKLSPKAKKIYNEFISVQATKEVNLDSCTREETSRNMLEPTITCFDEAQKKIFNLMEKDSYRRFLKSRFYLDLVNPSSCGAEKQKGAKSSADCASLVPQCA
# MrgX1 ag = agonists of human MrgX1 receptor, primary screen, HEK293 cells, Fluo-4 calcium flux. Fluo-4 calcium fluorescence, agonist mode; stronger effect = higher value. B-score at 10 µM. 310,000 tested, 0.44% active;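 active means calcium response B-score plate-corrected fluorescence ratio at least 3 library SD, with starting fluorescence B-score inside 5 SD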
# Target sequence (Q96LB2 whole entry, looked up): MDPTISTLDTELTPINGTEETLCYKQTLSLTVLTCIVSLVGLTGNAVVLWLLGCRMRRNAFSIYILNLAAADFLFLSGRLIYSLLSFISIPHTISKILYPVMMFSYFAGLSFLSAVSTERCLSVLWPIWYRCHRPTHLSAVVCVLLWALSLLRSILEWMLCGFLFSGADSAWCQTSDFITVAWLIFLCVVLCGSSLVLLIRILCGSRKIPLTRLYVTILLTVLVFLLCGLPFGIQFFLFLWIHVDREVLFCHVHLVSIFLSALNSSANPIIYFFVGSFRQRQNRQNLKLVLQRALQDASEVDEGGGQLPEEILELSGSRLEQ
#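 Test system: HEK293 cells stably expressing human MrgX1 receptor; Input: fifteen thousand cells per well; Dosing: compound delivered in addition one of three; Schedule: overnight seeding, then 1 h dark dye loading; Technique: Fluo-4 NW calcium fluorescence; Measure: B-scored fluorescence response ratio; Controls: positive and negative controls per plate.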
# MrgX1 antagonist = antagonists of human MrgX1 receptor, primary screen, HEK293 cells, Fluo-4 calcium flux | BAM8-22 antagonism; stronger effect = lower value | 310,000 tested, 1.3% active | AID 588676, 2011 | B-score at 10 µM | Mas-related G-protein coupled receptor member X1 (Homo sapiens), Q96LB2;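 active means calcium-response B-score plate-corrected more than 3 library SD below zero, starting fluorescence within 5 deviations, no agonist response on first addition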;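 further: peak minus trough fluorescence over baseline after final BAM8-22 challenge near maximal dose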
# RGS4 act = RGS4 potentiators or activators, primary screen, cell-based, HEK293 M3R inducible RGS4, calcium flux; carbachol calcium flux Fluo4; stronger effect = lower value; B-score at 10 µM; 310,000 tested, 0.92% active; AID 463111, 2010;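 active means B-score of the integrated calcium signal more than 4 SD below the library mean, with starting fluorescence not abnormally high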;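 further: negative B-score means reduced calcium response which marks RGS4 activation or potentiation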
#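 Test system: HEK293 cells with stable M3R and inducible RGS4; also added: carbachol at ECmax as muscarinic agonist stimulus; schedule: dye loading 30 min 37 °C, buffer rest 30 min RT; technique: kinetic calcium fluorescence imaging with Fluo4-AM dye, 2 µM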
# MrgX1 PAM = positive allosteric modulators of MrgX1, primary screen, HEK293 cells, Fluo-4 calcium flux. 310,000 tested, 0.63% active. B-score at 10 µM. FDSS; stronger effect = higher value. Mas-related G-protein coupled receptor member X1 (Homo sapiens), Q96LB2;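 active means plate-corrected calcium response at least 3 library SD above typical, normal starting fluorescence, not activating the receptor alone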;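 further: compound read alongside a low EC10 to EC30 dose of BAM8-22 agonist; peak minus trough fluorescence over baseline measured at the second addition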
# MrgX1 antag conf = MrgX1 receptor antagonists, duplicate retest, confirmation, HEK293 cells, Fluo-4 calcium flux. shares compounds with MrgX1 antagonist. BAM8-22 calcium flux; stronger effect = lower value. remaining BAM8-22 calcium response % of control (stronger effect = lower value), % at 10 µM. 2,300 tested, 19% active. AID 602420, 2012;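 active means remaining agonist calcium response no higher than 100% minus 3 SD of agonist-only control wells, with starting fluorescence near control levels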;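 further: agonist BAM8-22 given at a near maximal EC90 to ECmax level; peak minus minimum fluorescence divided by baseline after agonist addition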
# HEK293 Ca flux = nonspecific calcium signal in parental HEK293, confirmation, counter-screen for MrgX1 antagonist project, parental HEK293 cells, Fluo-4 calcium flux; AID 624111, 2012; 4,000 tested, 2% active; shares compounds with MrgX1 antagonist; Fluo-4 calcium fluorescence, FDSS; fluorescence ratio F(max-min)/F0 at 10 µM;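 active means duplicate-averaged calcium fluorescence ratio at least three times the standard deviation of buffer wells, a nonspecific response in parental cells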
# HEK293 Ca counter = calcium response in parental HEK293 cells, primary screen, counter-screen for MrgX1 allosteric activator project, cell-based, Fluo-4 calcium flux, duplicate; shares compounds with MrgX1 antagonist; Fluo-4 fluorescence ratio; stronger effect = higher value; fluorescence ratio F(max-min)/F0 at 10 µM; 4,000 tested, 0.4% active;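 active means calcium fluorescence ratio, averaged over duplicates, at least 3 SD of the buffer-well ratio, meaning a nonspecific response in receptor-free cells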;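 further: untransfected parental HEK293 lacking MrgX1 used as counterscreen for MrgX1 allosteric activators; fluorescence change taken during the second addition on a kinetic imager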
# HEK293 Ca cntr2 = calcium response in parental HEK293 cells, primary screen, counter-screen for MrgX1 agonist project, cell-based, Fluo-4 calcium flux, duplicate, agonist mode. shares compounds with MrgX1 antagonist. fluorescence ratio F(max-min)/F0 at 10 µM. 4,000 tested, 8.7% active. Fluo-4 calcium fluorescence (FDSS); stronger effect = higher value;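 active means calcium fluorescence ratio at least three times the spread of buffer wells, meaning a non-specific response in parental cells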
# * marks the source's active call; other numbers are inactive results; i = inactive; . = no result given.
SMILES,RGS4 inh,MrgX1 ag,MrgX1 antagonist,RGS4 act,MrgX1 PAM,MrgX1 antag conf,HEK293 Ca flux,HEK293 Ca counter,HEK293 Ca cntr2
Cc1ccc(NC(=S)N(C)Cc2cn(C)c3ccccc23)cc1,i,i,i,i,i,.,.,.,.
CC(NC(=O)CCC(=O)c1ccc(F)cc1)C1CC2CCC1C2 (stereo unspecified),i,i,i,i,i,.,.,.,.
COc1cc(/C=C2/C(=O)NN(c3ccc(Cl)c(Cl)c3)C2=O)cc([N+](=O)[O-])c1O,i,i,i,i,i,.,.,.,.
CC(C)Cc1nnc(NC(=O)CCC(=O)NC2CCCc3ccccc32)s1 (stereo unspecified),i,i,-5.18*,i,i,i,i,i,i
CCOC(=O)Cc1csc(NC(=O)Nc2cccc(Cl)c2)n1,i,i,-7.4*,i,i,i,i,i,i
COc1ccc(CNS(=O)(=O)CCNC(=O)c2cccc(OC)c2)cc1,i,i,i,i,i,.,.,.,.
CC(NC(=O)CCC(=O)c1ccccc1)c1ccc(F)cc1 (stereo unspecified),i,i,i,i,i,.,.,.,.
CCN1CCCC1CNC(=O)c1cc(NC(C)=O)c(N(C)C)cc1OC (stereo unspecified),i,i,-6.5*,i,i,i,i,i,i
Cc1ccc(NS(=O)(=O)c2ccc(OCC(N)=O)cc2)cc1,i,i,-9.4*,i,i,i,i,i,i
O=C(Nc1ncc2c(n1)-c1ccccc1OC2)c1ccc(F)cc1,i,i,i,i,i,.,.,.,.
COC(=O)c1ccccc1S(=O)(=O)N1CCC(C(=O)N(C)CCOc2ccccc2)CC1,i,i,i,i,i,.,.,.,.
NC(=O)C(=O)NCCCN1CCOCC1,i,i,i,i,i,.,.,.,.
CC1(C)CC(=O)C(=Cc2cn(CCC#N)nc2-c2ccc(Cl)cc2)C(=O)C1,i,i,i,i,i,.,.,.,.
COc1ccc(-c2cccc(NC(=O)c3ccc4c(c3)OCO4)c2)nn1,i,i,i,i,i,.,.,.,.
COc1ccc(CCNC(=O)C2CCCN2S(=O)(=O)c2ccc(F)cc2)cc1OC (stereo unspecified),i,i,-9.02*,i,i,i,i,i,i
COc1ccccc1NC(=O)c1ccc(-n2cncn2)nc1,i,i,-5.24*,i,i,77.7%*,i,i,i
COc1ccc(CNC(=O)C2CCCN2S(=O)(=O)c2ccc(Cl)cc2)cc1 (stereo unspecified),i,i,-5.5*,i,i,83.9%*,i,i,i
COc1ccc(-c2nn(-c3ccccc3)cc2C(=O)NC(=S)Nc2cc(Cl)ccc2Cl)cc1,i,i,i,i,i,.,.,.,.
COc1ccc(Nc2nc(NCCO)nc(N3CCCC3)n2)cc1,i,i,-5.52*,i,i,i,i,i,i
COc1ccc(C(=O)CC(=O)c2ccccc2)cc1,i,i,i,i,i,.,.,.,.
CC1Cc2ccccc2N1C(=O)c1ccc(N2CCCCC2)c([N+](=O)[O-])c1 (stereo unspecified),i,i,-10.9*,i,i,i,i,i,i
CC(C)OC(=O)c1ccc(COC(=O)c2cnccn2)cc1,i,i,-5.36*,i,i,i,i,i,i
COc1ccc(C)c2sc(=NC(=O)c3cccc(N4C(=O)CCC4=O)c3)n(C)c12,i,i,i,i,i,.,.,.,.
Cc1c(OC(C)C(=O)NCCCn2ccnc2)ccc2c3c(c(=O)oc12)CCC3 (stereo unspecified),i,i,i,i,i,.,.,.,.
COc1ccccc1NC(=O)c1nn(C)cc1Br,.,i,-7.55*,.,i,i,i,i,i
SMILES,RGS4 inh,MrgX1 ag,MrgX1 antagonist,RGS4 act,MrgX1 PAM,MrgX1 antag conf,HEK293 Ca flux,HEK293 Ca counter,HEK293 Ca cntr2
Cn1c(=O)n(CCOc2ccc(Cl)cc2Cl)c2ccccc21,i,i,i,i,i,.,.,.,.
CCCC1(C)NC(=O)c2ccccc2O1 (stereo unspecified),i,i,-4.92*,i,i,i,i,i,i
O=C(c1ccc2nc(-c3ccco3)c(-c3ccco3)nc2c1)N1CCN(c2ncccn2)CC1,i,i,-6*,i,i,83.0%*,i,i,i
O=C(Nc1cc(C(F)(F)F)ccc1N1CCOCC1)c1ccco1,i,i,-4.54*,i,i,i,i,i,i
CC(=O)c1cccc(NC(=O)C2CCN(C(=O)c3cccs3)CC2)c1,i,i,i,i,i,.,.,.,.
COc1ccc(/C=N\NC(=O)c2cc(O)c(O)c(O)c2)cc1COc1ccc(C(=O)OCC(C)C)cc1,i,i,i,i,i,.,.,.,.
CC(=O)N1CCOc2ccc(S(=O)(=O)NCC3CCC(C(=O)Nc4ncccc4C)CC3)cc21 (stereo unspecified),i,i,i,i,i,.,.,.,.
CCn1c(/C=C/c2ccc(F)cc2)nc2ccccc2c1=O,i,i,i,i,i,.,.,.,.
CC(=O)Nc1ccc(Nc2nc(C)c([N+](=O)[O-])c(Nc3ccc(NC(C)=O)cc3)n2)cc1,i,i,-22.1*,i,i,82.2%*,i,i,i
CCOC(=O)C(Cc1cc(C(C)=O)ccc1OC(C)C)C(=O)OCC,i,i,i,i,i,.,.,.,.
O=C(NCc1ccc2c(c1)OCO2)c1ccc(NS(=O)(=O)c2ccc3c(c2)OCCO3)cc1,i,i,-6.9*,i,i,i,i,i,i
Cc1ccc(C(=O)Nc2nccs2)cc1,i,i,-5.25*,i,i,i,i,i,i
CN1CCN(C(CNC(=O)C(=O)NC2CCCC2)c2ccc(F)cc2)CC1 (stereo unspecified),i,i,i,i,i,.,.,.,.
